Experimental data as given in ChEMBL document CHEMBL1151773, “Synthesis and biological evaluation of amide derivatives of (5,6-dimethoxy-2,3-dihydro-1H-inden-1-yl)acetic acid as anti-inflammatory agents with reduced gastrointestinal ulcerogenecity” (Eur J Med Chem, 2008).

What was measured:
[1] = system: Rattus norvegicus; experiment: Antiinflammatory activity in Wistar rat assessed as inhibition of carrageenan-induced hind paw edema volume at 100 mg/kg, po administered 60 mins before carrageenan challenge after 24 hrs relative to control; type: functional
[2] = system: Rattus norvegicus; experiment: Antiarthritic activity in Albino rat assessed as inhibition of Freund's complete adjuvant-induced paw volume at 100 mg/kg, po administered for 14 days daily once starting a day before adjuvant challenge measured on day 13; type: functional
Summary of the method: (§1)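 Female albino rats, 160±10 g, six per group, dosed orally once daily for 14 days starting the day before 0.1 ml Freund's complete adjuvant into the right hind paw subplantar surface. Both hind paw volumes, measured up to a mark at the lateral malleolus, taken before and daily after adjuvant.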

[3] = system: Rattus norvegicus; experiment: Antipyretic activity in Wistar rat assessed as change in LPS-induced rectal temperature at 100 mg/kg, po administered 30 mins before LPS challenge after 5 hrs; type: functional
Summary of the method: (§2)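 Adult female Wistar rats, 170±20 g, fasted 24 h, dosed orally at 09:00; 30 min later E. coli 0111:B4 phenol-extracted LPS in apyrogenic saline given i.p. Rectal temperature by telethermometer probe just before and 1–7 h hourly after LPS; temperature index calculated from these readings. n = 6.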

[4] = system: Rattus norvegicus; experiment: Antiinflammatory activity in Wistar rat assessed as inhibition of carrageenan-induced hind paw edema volume at 100 mg/kg, po administered 60 mins before carrageenan challenge after 3 hrs relative to control; type: functional
[5] = system: Rattus norvegicus; experiment: Antiinflammatory activity in Wistar rat assessed as inhibition of carrageenan-induced hind paw edema volume at 100 mg/kg, po administered 60 mins before carrageenan challenge after 1 hr relative to control; type: functional
[6] = system: Rattus norvegicus; experiment: Gastrointestinal toxicity in Wistar rat assessed as ulcer index at 100 mg/kg, po after 14 days; type: organism-based; parameters: dose 100 mg/kg, route oral; details: in vivo, 336 h
Summary of the method: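 Gastric mucosa examined for ulceration at post-mortem of female albino rats sacrificed at the end of the 14-day once-daily oral dosing in the Freund's adjuvant arthritis study; ulcer index scored per animal. Mean ± SEM, n = 6.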

[7] = system: Rattus norvegicus; experiment: Antiinflammatory activity in Wistar rat assessed as inhibition of carrageenan-induced hind paw edema volume at 100 mg/kg, po administered 60 mins before carrageenan challenge after 4 hrs relative to control; type: functional
[8] = system: Rattus norvegicus; experiment: Gastrointestinal toxicity in Wistar rat assessed as ulcer index at 100 mg/kg, po after 6 hrs; type: organism-based; parameters: dose 100 mg/kg, route oral; details: in vivo
Summary of the method: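 Female Wistar rats, 175±25 g, fasted 24 h, dosed orally once; sacrificed 6 h later by cervical dislocation. Stomach opened along greater curvature, saline-washed, mucosa inspected with a hand lens. Lesions graded I (edema/hyperemia/petechiae), II (hemorrhagic lesions with small erosions), III (deep ulcers); UI = nI + 2nII + 3nIII. Mean ± SEM, n = 6.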

[9] = system: Rattus norvegicus; experiment: Antipyretic activity in Wistar rat assessed as change in LPS-induced rectal temperature at 100 mg/kg, po administered 30 mins before LPS challenge after 4 hrs; type: functional; summary of the method: as §2
[10] = system: Mus musculus; experiment: Analgesic activity in Swiss albino mouse assessed as inhibition of acetic acid-induced writhing at 100 mg/kg, po administered 60 mins before acetic acid challenge after 5 to 15 mins relative to control; type: functional
Summary of the method: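 Female Swiss albino mice, 20±5 g, fasted overnight with free water access, dosed orally; 1 h later injected i.p. with 1% v/v acetic acid at 0.1 ml/10 g. Writhes (full hind-limb extension) counted for 15 min, starting 5 min after injection; only animals giving 20 or more writhes used. % inhibition = 100(1−Wt/Wc) vs control group mean; six animals per group.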

[11] = system: Rattus norvegicus; experiment: Antipyretic activity in Wistar rat assessed as change in LPS-induced rectal temperature at 100 mg/kg, po administered 30 mins before LPS challenge after 7 hrs; type: functional; summary of the method: as §2
[12] = system: Rattus norvegicus; experiment: Antipyretic activity in Wistar rat assessed as change in LPS-induced rectal temperature at 100 mg/kg, po administered 30 mins before LPS challenge after 1 hr; type: functional; summary of the method: as §2
[13] = system: Rattus norvegicus; experiment: Antiinflammatory activity in Wistar rat assessed as inhibition of carrageenan-induced hind paw edema volume at 100 mg/kg, po administered 60 mins before carrageenan challenge after 6 hrs relative to control; type: functional
[14] = system: Rattus norvegicus; experiment: Antiinflammatory activity in Wistar rat assessed as inhibition of carrageenan-induced hind paw edema volume at 100 mg/kg, po administered 60 mins before carrageenan challenge after 2 hrs relative to control; type: functional
[15] = system: Rattus norvegicus; experiment: Antipyretic activity in Wistar rat assessed as change in LPS-induced rectal temperature at 100 mg/kg, po administered 30 mins before LPS challenge after 6 hrs; type: functional; summary of the method: as §2
[16] = system: Rattus norvegicus; experiment: Antipyretic activity in Wistar rat assessed as change in LPS-induced rectal temperature at 100 mg/kg, po administered 30 mins before LPS challenge after 2 hrs; type: functional; summary of the method: as §2
[17] = system: Rattus norvegicus; experiment: Toxicity in Wistar rat assessed as mortality at up to 1000 mg/kg, po after 24 hrs; type: organism-based; parameters: dose 1000 mg/kg, route oral; details: in vivo
[18] = system: Rattus norvegicus; experiment: Antiarthritic activity in Freund's complete adjuvant challenged Albino rat model assessed as change in body weight at 100 mg/kg, po administered for 14 days daily once starting a day before adjuvant challenge; type: functional; details: 336 h, read-out: INH
[19] = system: Rattus norvegicus; experiment: Antiinflammatory activity in po dosed Wistar rat assessed as inhibition of carrageenan-induced hind paw edema volume administered 60 mins before carrageenan challenge; type: functional
[20] = system: Rattus norvegicus; experiment: Antipyretic activity in Wistar rat assessed as change in LPS-induced rectal temperature at 100 mg/kg, po administered 30 mins before LPS challenge after 3 hrs; type: functional; summary of the method: as §2
[21] = system: Rattus norvegicus; experiment: Antiarthritic activity in Albino rat assessed as inhibition of Freund's complete adjuvant-induced paw volume at 100 mg/kg, po administered for 14 days daily once starting a day before adjuvant challenge measured on day 8; type: functional; summary of the method: as §1
[22] = system: Rattus norvegicus; experiment: Antiarthritic activity in Albino rat assessed as inhibition of Freund's complete adjuvant-induced paw volume at 100 mg/kg, po administered for 14 days daily once starting a day before adjuvant challenge measured on day 3; type: functional; summary of the method: as §1

**Q.** What does the source list for COc1cc2c(cc1OC)C(CC(=O)NC1CCCCC1)CC2 (configuration not stated)?
**A.** inhibition in vivo at 100 mg/kg [1]: 53.3%; inhibition in vivo at 100 mg/kg [2]: 33.3%; Activity [3]: 0.51 °C; inhibition in vivo at 100 mg/kg [4]: 49.3%; inhibition in vivo at 100 mg/kg [5]: 50%; UI [6]: 0; inhibition in vivo at 100 mg/kg [7]: 50%; UI [8]: 0; Activity [9]: 0.05 °C; inhibition in vivo at 100 mg/kg [10]: 44.7%; Activity [11]: 0.43 °C; Activity [12]: -0.33 °C; inhibition in vivo at 100 mg/kg [13]: 48.1%; inhibition in vivo at 100 mg/kg [14]: 56%; Activity [15]: 0.45 °C; Activity [16]: -1.26 °C; Activity [17]: Non-toxic; inhibition in vivo at 100 mg/kg [18]: 6.84 g; ED30 [19]: 20 mg/kg; Activity [20]: -0.67 °C; inhibition in vivo at 100 mg/kg [21]: 31.8%; inhibition in vivo at 100 mg/kg [22]: 29%
